Source: ChEMBL document CHEMBL1133188, “Discovery of novel, potent, and selective small-molecule CCR5 antagonists as anti-HIV-1 agents: synthesis and biological evaluation of anilide derivatives with a quaternary ammonium moiety” (J Med Chem, 2000)

Experiments:
[1] = target: C-C chemokine receptor type 5 (Homo sapiens, UniProt P51681); experiment: Inhibitory effect on Chemokine binding to C-C chemokine receptor type 5 using [125I]RANTES
Summary of the method: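 CHO/CCR5 cells (5 × 10⁴ cells/100 μL) cultured 24 h at 37 °C, then medium replaced with Ham's F-12 binding buffer containing 20 mM Hepes and 0.5% BSA, pH 7.2. Binding with [125I]RANTES (2000 Ci/mmol) plus graded compound concentrations, room temperature, 40 min. Free ligand removed by washing with cold PBS; cell-bound radioactivity counted. IC50 = 50% inhibition of binding; means of duplicate separate experiments (one compound triplicate).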

[2] = tested on: Human immunodeficiency virus 1; experiment: Inhibitory effects on HIV-1 (Ba-L) replication was evaluated in PBMCs; assay type: functional, organism-based
[3] = target: C-C chemokine receptor type 2 (Homo sapiens, UniProt P41597); experiment: Inhibitory effect on the binding of [125I]- MCP-1 to C-C chemokine receptor type 2-expressing CHO cells; assay type: cell-based
C-C chemokine receptor type 2, sequence (P41597 whole entry): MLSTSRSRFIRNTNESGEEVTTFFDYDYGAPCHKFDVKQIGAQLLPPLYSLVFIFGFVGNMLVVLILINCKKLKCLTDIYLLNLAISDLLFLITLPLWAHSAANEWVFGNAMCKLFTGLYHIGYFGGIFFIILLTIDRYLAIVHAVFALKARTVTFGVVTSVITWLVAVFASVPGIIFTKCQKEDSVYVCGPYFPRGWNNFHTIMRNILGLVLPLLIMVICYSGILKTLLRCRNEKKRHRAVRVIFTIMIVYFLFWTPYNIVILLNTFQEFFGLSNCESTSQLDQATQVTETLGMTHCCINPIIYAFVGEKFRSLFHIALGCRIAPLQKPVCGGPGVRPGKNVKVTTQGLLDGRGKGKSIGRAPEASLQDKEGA
Summary of the method: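 CCR2b-expressing CHO cells (5 × 10⁴ cells/100 μL) cultured 24 h at 37 °C. Medium replaced with binding buffer: Ham's F-12, 20 mM Hepes, 0.5% BSA, pH 7.2. [125I]MCP-1 binding run at room temperature for 40 min with graded test-compound concentrations. Free ligand washed off with cold PBS; cell-associated radioactivity counted by scintillation.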

[4] = Inhibitory effects on HIV-1 (Ba-L) replication was evaluated in MAGI-CCR5 cells; assay type: functional, cell-based; conditions: Homo sapiens
[5] = target: T1, C-C chemokine receptor type 1 (Homo sapiens, UniProt P32246); experiment: Inhibitory effect on the binding of [125I]RANTES to C-C chemokine receptor type 1-expressing CHO cells; assay type: cell-based
T1 sequence (P32246 whole entry): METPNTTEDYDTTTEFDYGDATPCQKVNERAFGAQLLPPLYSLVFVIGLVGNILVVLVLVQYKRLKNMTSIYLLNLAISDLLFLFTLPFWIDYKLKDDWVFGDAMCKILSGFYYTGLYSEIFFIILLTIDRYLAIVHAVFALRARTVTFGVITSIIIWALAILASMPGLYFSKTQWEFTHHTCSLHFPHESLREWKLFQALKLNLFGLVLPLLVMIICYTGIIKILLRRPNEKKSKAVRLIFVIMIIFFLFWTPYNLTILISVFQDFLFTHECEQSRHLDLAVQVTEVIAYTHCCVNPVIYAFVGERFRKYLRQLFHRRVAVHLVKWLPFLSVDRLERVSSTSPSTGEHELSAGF
Summary of the method: (§1)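 Whole-cell radioligand binding on CHO cells expressing CCR1 ([125I]RANTES), CCR3 ([125I]eotaxin) or CCR4 ([125I]TARC). Cells were seeded and cultured 24 h at 37 °C. Binding ran in Ham's F-12 with 20 mM Hepes and 0.5% BSA, pH 7.2, at room temperature for 40 min with graded compound. After a cold-PBS wash, cell-bound radioactivity was counted. Means ± SEM of ≥3 separate experiments.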

[6] = target: T2, C-C chemokine receptor type 4 (Homo sapiens, UniProt P51679); experiment: Inhibitory effect on the binding of [125I]TARC to C-C chemokine receptor type 4-expressing CHO cells; assay type: cell-based; summary of the method: as §1
T2 sequence (P51679 whole entry): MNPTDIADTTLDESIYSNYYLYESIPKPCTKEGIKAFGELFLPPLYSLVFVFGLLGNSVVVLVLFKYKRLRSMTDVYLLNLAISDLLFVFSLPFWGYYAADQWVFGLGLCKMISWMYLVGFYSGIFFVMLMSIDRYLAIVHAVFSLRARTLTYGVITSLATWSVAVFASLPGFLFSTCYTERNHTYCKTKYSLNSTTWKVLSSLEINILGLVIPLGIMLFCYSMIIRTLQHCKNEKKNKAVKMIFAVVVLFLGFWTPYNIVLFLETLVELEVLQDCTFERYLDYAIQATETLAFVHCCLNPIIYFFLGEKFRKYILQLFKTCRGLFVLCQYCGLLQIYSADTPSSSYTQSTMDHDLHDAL

[7] = target: T3, C-C chemokine receptor type 3 (Homo sapiens, UniProt P51677); experiment: Inhibitory effect on the binding of [125I]- eotaxin to C-C chemokine receptor type 3- expressing CHO cells; assay type: cell-based; summary of the method: as §1
T3 sequence (P51677 whole entry): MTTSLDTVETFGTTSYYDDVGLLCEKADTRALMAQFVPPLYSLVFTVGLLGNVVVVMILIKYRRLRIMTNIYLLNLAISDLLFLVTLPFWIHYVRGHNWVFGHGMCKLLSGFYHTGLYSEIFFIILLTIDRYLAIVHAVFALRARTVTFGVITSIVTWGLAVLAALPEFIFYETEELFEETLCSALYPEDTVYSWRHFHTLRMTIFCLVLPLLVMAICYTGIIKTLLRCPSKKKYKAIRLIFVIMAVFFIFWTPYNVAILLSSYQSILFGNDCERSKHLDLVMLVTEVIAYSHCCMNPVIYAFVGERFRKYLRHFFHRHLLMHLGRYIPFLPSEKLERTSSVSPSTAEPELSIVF

C-C chemokine receptor type 5, sequence (P51681 whole entry): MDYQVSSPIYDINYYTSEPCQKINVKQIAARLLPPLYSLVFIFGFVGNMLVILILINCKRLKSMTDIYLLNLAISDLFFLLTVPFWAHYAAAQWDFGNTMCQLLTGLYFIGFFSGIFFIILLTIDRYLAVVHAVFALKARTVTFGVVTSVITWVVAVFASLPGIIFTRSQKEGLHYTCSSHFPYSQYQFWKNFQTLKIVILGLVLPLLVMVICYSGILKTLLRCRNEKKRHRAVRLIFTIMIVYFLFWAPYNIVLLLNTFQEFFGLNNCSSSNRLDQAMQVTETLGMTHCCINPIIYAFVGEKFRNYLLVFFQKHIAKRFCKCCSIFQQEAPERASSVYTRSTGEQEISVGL

Row | SMILES | IC50 [1] | also measured
1 | CC[N+](CC)(CC)Cc1ccc(NC(=O)C2=Cc3cc(-c4ccccc4)ccc3CC2)cc1 | 840 nM | –
2 | Cc1ccc(-c2ccc3c(c2)C=C(C(=O)Nc2ccc(C[N+](C)(C)C4CCOCC4)cc2)CCO3)cc1 | 1.4 nM | –
3 | CCOc1ccc(-c2ccc3c(c2)C=C(C(=O)Nc2ccc(C[N+](C)(C)C4CCOCC4)cc2)CCO3)cc1 | 1.8 nM | –
4 | C[N+]1(Cc2ccc(NC(=O)C3=Cc4cc(-c5ccccc5)ccc4CC3)cc2)CCCCCC1 | 380 nM | –
5 | Cc1ccc(-c2ccc3c(c2)C=C(C(=O)Nc2ccc(C[N+](C)(C)CCCO)cc2)CCO3)cc1 | 6.8 nM | –
6 | CCC(CC)[N+](C)(C)Cc1ccc(NC(=O)C2=Cc3cc(-c4ccc(C)cc4)ccc3OCC2)cc1 | 3.3 nM | –
7 | Cc1ccc(-c2ccc3c(c2)C=C(C(=O)Nc2ccc(C[N+]4(C)CCCCC4)cc2)CC3)cc1 | 240 nM | –
8 | Cc1ccc(-c2ccc3c(c2)C=C(C(=O)Nc2ccc(C[N+](C)(C)C4CCOCC4)cc2)CCC3)cc1 [listing 1 of 2 here] | 1.4 nM | EC50 [2]: 3.7 nM; IC50 [3]: 27 nM; EC50 [4]: 1.2 nM; IC50 [5]: > 10000 nM; IC50 [6]: > 10000 nM; IC50 [7]: > 10000 nM
9 | C[N+](C)(Cc1ccc(NC(=O)C2=Cc3cc(-c4ccc(C(F)(F)F)cc4)ccc3OCC2)cc1)C1CCOCC1 | 1.5 nM | –
10 | Cc1ccc(-c2ccc3c(c2)C=C(C(=O)Nc2ccc(C[N+](C)(C)C4CCSCC4)cc2)CCO3)cc1 | 3.1 nM | –
11 | Cc1ccc(-c2ccc3c(c2)C=C(C(=O)Nc2ccc(C[N+]4(C)CCCCC4)cc2)CCO3)cc1 | 43 nM | –
12 | C[N+](C)(Cc1ccc(NC(=O)C2=Cc3cc(-c4ccc(N5CCCC5)cc4)ccc3CCC2)cc1)C1CCOCC1 | 3.8 nM | –
13 | C[N+](C)(Cc1ccc(NC(=O)C2=Cc3cc(-c4ccc(N5CCCCC5)cc4)ccc3CCC2)cc1)C1CCOCC1 | 2.2 nM | –
14 | CCCC[P+](CCCC)(CCCC)Cc1ccc(NC(=O)/C=C/c2cccc(-c3ccc(C)cc3)c2)cc1 | 620 nM | –
15 | Cc1ccc(-c2ccc3c(c2)C=C(C(=O)Nc2ccc(C[N+]4(C)CCCCC4)cc2)CCC3)cc1 | 25 nM | –
16 | Cc1ccc(-c2ccc3c(c2)C=C(C(=O)Nc2ccc(C[N+](C)(C)C4CCC(=O)CC4)cc2)CCO3)cc1 | 4.5 nM | –
17 | C[N+]1(CCc2ccc(NC(=O)C3=Cc4cc(-c5ccccc5)ccc4CC3)cc2)CCCCC1 | 1100 nM | –
18 | Cc1ccc(-c2ccc3c(c2)C=C(C(=O)Nc2ccc(CC[N+]4(C)CCCCC4)cc2)CCO3)cc1 | 110 nM | –
19 | Cc1ccc(-c2ccc3c(c2)C=C(C(=O)Nc2ccc(C[N+](C)(C)C4CCOCC4)cc2)CCC3)cc1 [listing 2 of 2 here] | 1.8 nM | –
20 | Cc1ccc(-c2ccc3c(c2)C=C(C(=O)Nc2ccc(C[N+]4(C)CCCCC4)cc2)CO3)cc1 | 660 nM | –
21 | Cc1cccc[n+]1Cc1ccc(NC(=O)C2=Cc3cc(-c4ccccc4)ccc3CC2)cc1 | 3200 nM | –
22 | C[N+]1(Cc2ccc(NC(=O)C3=Cc4cc(-c5ccccc5)ccc4CC3)cc2)CCOCC1 | 1200 nM | –
23 | C[N+]1(Cc2ccc(NC(=O)C3=Cc4cc(-c5ccccc5)ccc4CC3)cc2)CCCC1 | 430 nM | –
24 | Cc1ccc(-c2cccc(/C=C/C(=O)Nc3ccc(C[N+]4(C)CCCCC4)cc3)c2)cc1 | 570 nM | –
25 | C[N+]1(Cc2ccc(NC(=O)C3=Cc4cc(-c5ccccc5)ccc4CC3)cc2)CCCCC1 | 390 nM | –
